Assay results: ChEMBL document CHEMBL1137701, “Synthesis, characterization and antimicrobial activity of Co(II), Zn(II) and Cd(II) complexes with N-benzyloxycarbonyl-S-phenylalanine” (2009)
Converted amounts (≈) assume the structure as drawn.

Key:
Assay type in all cases: functional
[1] = tested on: Pseudomonas aeruginosa; assay: Antibacterial activity against Pseudomonas aeruginosa ATCC 27853 at 20 ug/disk after 24 hrs by agar diffusion method; conditions: ATCC 27853, 24 h, read-out: IZ
Outline: (§1)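 Disc diffusion on 4-mm Mueller-Hinton agar, inoculated from 24 h MHB cultures (37 °C) diluted to 2×10^6 CFU/ml to give semiconfluent growth. 6-mm discs were impregnated with 1 mg/ml DMSO stock solutions. Plates were incubated 24 h at 37 °C and inhibition zone diameters measured in mm. DMSO solvent control; triplicate, averaged.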

[2] = tested on: Candida albicans; assay: Antifungal activity against Candida albicans ATCC 10259 after 48 hrs by broth microdilution method
Outline: (§2)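 Broth microdilution (NCCLS) in Sabouraud dextrose broth, 2×10^5 CFU/ml per well. Compounds in 1% DMSO were two-fold serially diluted over 62.5–1000, with 0.05% final triphenyltetrazolium chloride as growth indicator. Plates were incubated 48 h at 26 °C and growth read by absorbance at 600 nm. MIC is the lowest concentration without visible growth. Triplicate, with two growth controls.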

[3] = tested on: Candida albicans; assay: Antifungal activity against Candida albicans ATCC 24433 at 20 ug/disk after 72 hrs by agar diffusion method; conditions: ATCC 24433, 72 h, read-out: IZ
Outline: (§3)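 Candida albicans grown 24 h at 25 °C in Sabouraud dextrose broth and diluted to 1×10^8 CFU/ml. This inoculum was spread on 4-mm Sabouraud dextrose agar. 6-mm discs were impregnated with 1 mg/ml DMSO stock solutions and incubated 72 h at 26 °C. Inhibition zone diameters measured in mm; DMSO control; triplicate, averaged.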

[4] = tested on: Micrococcus luteus; assay: Antibacterial activity against Micrococcus luteus ATCC 10240 at 20 ug/disk after 24 hrs by agar diffusion method; conditions: ATCC 10240, 24 h, read-out: IZ; outline: as §1
[5] = tested on: Pseudomonas aeruginosa; assay: Antibacterial activity against Pseudomonas aeruginosa ATCC 27853 after 24 hrs by broth microdilution method; conditions: ATCC 27853, 24 h
Outline: (§4)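 Broth microdilution in Mueller-Hinton broth, run to NCCLS (2001). Overnight cultures were set to 2×10^6 CFU/ml final per well. Compounds were dissolved in 1% DMSO and tested as two-fold serial dilutions. TTC (0.05% final) served as growth indicator. Growth was read by absorbance at 600 nm after 24 h at 37 °C. MIC was the lowest concentration with no visible growth. Triplicate, with two growth controls.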

[6] = tested on: Bacillus subtilis; assay: Antibacterial activity against Bacillus subtilis ATCC 6633 after 24 hrs by broth microdilution method; conditions: ATCC 6633, 24 h; outline: as §4
[7] = tested on: Staphylococcus aureus; assay: Antibacterial activity against Staphylococcus aureus ATCC 25923 at 20 ug/disk after 24 hrs by agar diffusion method; conditions: ATCC 25923, 24 h, read-out: IZ; outline: as §1
[8] = tested on: Candida albicans; assay: Antifungal activity against Candida albicans ATCC 10259 at 20 ug/disk after 72 hrs by agar diffusion method; conditions: ATCC 10259, 72 h, read-out: IZ; outline: as §3
[9] = tested on: Bacillus subtilis; assay: Antibacterial activity against Bacillus subtilis ATCC 6633 at 20 ug/disk after 24 hrs by agar diffusion method; conditions: ATCC 6633, 24 h, read-out: IZ; outline: as §1
[10] = tested on: Staphylococcus epidermidis; assay: Antibacterial activity against Staphylococcus epidermidis ATCC 12228 after 24 hrs by broth microdilution method; conditions: ATCC 12228, 24 h; outline: as §4
[11] = tested on: Staphylococcus epidermidis; assay: Antibacterial activity against Staphylococcus epidermidis ATCC 12228 at 20 ug/disk after 24 hrs by agar diffusion method; conditions: ATCC 12228, 24 h, read-out: IZ; outline: as §1
[12] = tested on: Micrococcus luteus; assay: Antibacterial activity against Micrococcus luteus ATCC 10240 after 24 hrs by broth microdilution method; conditions: ATCC 10240, 24 h; outline: as §4
[13] = tested on: Klebsiella pneumoniae; assay: Antibacterial activity against Klebsiella pneumoniae NCIMB 9111 after 24 hrs by broth microdilution method; conditions: NCIMB 9111, 24 h; outline: as §4
[14] = tested on: Escherichia coli; assay: Antibacterial activity against Escherichia coli ATCC 25922 at 20 ug/disk after 24 hrs by agar diffusion method; conditions: ATCC 25922, 24 h, read-out: IZ; outline: as §1
[15] = tested on: Candida albicans; assay: Antifungal activity against Candida albicans ATCC 24433 after 48 hrs by broth microdilution method; outline: as §2
[16] = tested on: Klebsiella pneumoniae; assay: Antibacterial activity against Klebsiella pneumoniae NCIMB 9111 at 20 ug/disk after 24 hrs by agar diffusion method; conditions: NCIMB 9111, 24 h, read-out: IZ; outline: as §1
[17] = tested on: Escherichia coli; assay: Antibacterial activity against Escherichia coli ATCC 25922 after 24 hrs by broth microdilution method; conditions: ATCC 25922, 24 h; outline: as §4
[18] = tested on: Enterococcus faecalis; assay: Antibacterial activity against Enterococcus faecalis ATCC 29212 at 20 ug/disk after 24 hrs by agar diffusion method; conditions: ATCC 29212, 24 h, read-out: IZ; outline: as §1
[19] = tested on: Enterococcus faecalis; assay: Antibacterial activity against Enterococcus faecalis ATCC 29212 after 24 hrs by broth microdilution method; conditions: ATCC 29212, 24 h; outline: as §4
[20] = tested on: Staphylococcus aureus; assay: Antibacterial activity against Staphylococcus aureus ATCC 25923 after 24 hrs by broth microdilution method; conditions: ATCC 25923, 24 h; outline: as §4
[21] = tested on: Staphylococcus epidermidis; assay: Antibacterial activity against Staphylococcus epidermidis ATCC 12228 at 10 ug/disk after 24 hrs by agar diffusion method; conditions: ATCC 12228, 24 h, read-out: IZ
Outline: (§5)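 Reference antibiotic discs (ampicillin or amikacin) placed on 4-mm Mueller-Hinton agar inoculated to semiconfluent growth from 2×10^6 CFU/ml suspensions. Incubation 24 h at 37 °C, then inhibition zone diameter read in mm. Triplicate, averaged; done per NCCLS 1993 disc standard.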

[22] = tested on: Bacillus subtilis; assay: Antibacterial activity against Bacillus subtilis ATCC 6633 at 10 ug/disk after 24 hrs by agar diffusion method; conditions: ATCC 6633, 24 h, read-out: IZ; outline: as §5
[23] = tested on: Micrococcus luteus; assay: Antibacterial activity against Micrococcus luteus ATCC 10240 at 10 ug/disk after 24 hrs by agar diffusion method; conditions: ATCC 10240, 24 h, read-out: IZ; outline: as §5
[24] = tested on: Klebsiella pneumoniae; assay: Antibacterial activity against Klebsiella pneumoniae NCIMB 9111 at 10 ug/disk after 24 hrs by agar diffusion method; conditions: NCIMB 9111, 24 h, read-out: IZ; outline: as §5
[25] = tested on: Enterococcus faecalis; assay: Antibacterial activity against Enterococcus faecalis ATCC 29212 at 10 ug/disk after 24 hrs by agar diffusion method; conditions: ATCC 29212, 24 h, read-out: IZ; outline: as §5
[26] = tested on: Escherichia coli; assay: Antibacterial activity against Escherichia coli ATCC 25922 at 10 ug/disk after 24 hrs by agar diffusion method; conditions: ATCC 25922, 24 h, read-out: IZ
[27] = tested on: Staphylococcus aureus; assay: Antibacterial activity against Staphylococcus aureus ATCC 25923 at 10 ug/disk after 24 hrs by agar diffusion method; conditions: ATCC 25923, 24 h, read-out: IZ; outline: as §5
[28] = tested on: Pseudomonas aeruginosa; assay: Antibacterial activity against Pseudomonas aeruginosa ATCC 27853 at 10 ug/disk after 24 hrs by agar diffusion method; conditions: ATCC 27853, 24 h, read-out: IZ; outline: as §5

## O=C(N[C@@H](Cc1ccccc1)C(=O)O)OCc1ccccc1
[1]
  zone of inhibition at 20 µg/disc: 0 mm
[2]; ATCC 10259, 48 h
  MFC: 1660 µM (≈ 497 µg/mL)
  MIC: 830 µM (≈ 248 µg/mL)
[3]
  zone of inhibition at 20 µg/disc: 0 mm
[4]
  zone of inhibition at 20 µg/disc: 0 mm
[5]
  MBC: > 3340 µM
  MIC: > 3340 µM
[6]
  MBC: 3340 µM (≈ 1000 µg/mL)
  MIC: 1670 µM (≈ 500 µg/mL)
[7]
  zone of inhibition at 20 µg/disc: 0 mm
[8]
  zone of inhibition at 20 µg/disc: 0 mm
[9]
  zone of inhibition at 20 µg/disc: 0 mm
[10]
  MBC: > 3340 µM
  MIC: 3340 µM (≈ 1000 µg/mL)
[11]
  zone of inhibition at 20 µg/disc: 8 mm
[12]
  MBC: > 3340 µM
  MIC: 3340 µM (≈ 1000 µg/mL)
[13]
  MBC: > 3340 µM
  MIC: 3340 µM (≈ 1000 µg/mL)
[14]
  zone of inhibition at 20 µg/disc: 0 mm
[15]; ATCC 24433, 48 h
  MFC: 1660 µM (≈ 497 µg/mL)
  MIC: 830 µM (≈ 248 µg/mL)
[16]
  zone of inhibition at 20 µg/disc: 0 mm
[17]
  MBC: > 3340 µM
  MIC: 3340 µM (≈ 1000 µg/mL)
[18]
  zone of inhibition at 20 µg/disc: 0 mm
[19]
  MBC: > 3340 µM
  MIC: > 3340 µM
[20]
  MBC: > 3340 µM
  MIC: 3340 µM (≈ 1000 µg/mL)

## NCC[C@H](O)C(=O)N[C@@H]1C[C@H](N)[C@@H](O[C@H]2O[C@H](CN)[C@@H](O)[C@H](O)[C@H]2O)[C@H](O)[C@H]1O[C@H]1O[C@H](CO)[C@@H](O)[C@H](N)[C@H]1O [AMIKACIN]
[21]
  zone of inhibition at 10 µg/disc: 33 mm
[22]
  zone of inhibition at 10 µg/disc: 32 mm
[5]
  MBC: 12 µM (≈ 7.03 µg/mL)
  MIC: 6 µM (≈ 3.51 µg/mL)
[23]
  zone of inhibition at 10 µg/disc: 31 mm
[24]
  zone of inhibition at 10 µg/disc: 25 mm
[25]
  zone of inhibition at 10 µg/disc: 23 mm
[26]
  zone of inhibition at 10 µg/disc: 30 mm
[13]
  MBC: 9 µM (≈ 5.27 µg/mL)
  MIC: 3 µM (≈ 1.76 µg/mL)
[27]
  zone of inhibition at 10 µg/disc: 25 mm
[28]
  zone of inhibition at 10 µg/disc: 30 mm
[17]
  MBC: 6 µM (≈ 3.51 µg/mL)
  MIC: 3 µM (≈ 1.76 µg/mL)

## CC1(C)S[C@@H]2[C@H](NC(=O)[C@H](N)c3ccccc3)C(=O)N2[C@H]1C(=O)O [AMPICILLIN]
[21]
  zone of inhibition at 10 µg/disc: 12 mm
[22]
  zone of inhibition at 10 µg/disc: 15 mm
[5]
  MBC: 46 µM (≈ 16.1 µg/mL)
  MIC: 23 µM (≈ 8.04 µg/mL)
[6]
  MBC: 10 µM (≈ 3.49 µg/mL)
  MIC: 5 µM (≈ 1.75 µg/mL)
[23]
  zone of inhibition at 10 µg/disc: 33 mm
[24]
  zone of inhibition at 10 µg/disc: 23 mm
[25]
  zone of inhibition at 10 µg/disc: 16 mm
[10]
  MBC: 6 µM (≈ 2.1 µg/mL)
  MIC: 3 µM (≈ 1.05 µg/mL)
[26]
  zone of inhibition at 10 µg/disc: 18 mm
[12]
  MBC: 2 µM (≈ 0.699 µg/mL)
  MIC: 1 µM (≈ 0.349 µg/mL)
[13]
  MBC: 33 µM (≈ 11.5 µg/mL)
  MIC: 11 µM (≈ 3.84 µg/mL)
[27]
  zone of inhibition at 10 µg/disc: 26 mm
[17]
  MBC: 22 µM (≈ 7.69 µg/mL)
  MIC: 11 µM (≈ 3.84 µg/mL)
[19]
  MBC: 6 µM (≈ 2.1 µg/mL)
  MIC: 3 µM (≈ 1.05 µg/mL)
[20]
  MBC: 4 µM (≈ 1.4 µg/mL)

## NYSTATIN
[2]
  MFC: 140 µM
  MIC: 70 µM
[15]
  MFC: 60 µM
  MIC: 30 µM
